ChEMBL document CHEMBL5058577, “EUbOPEN Chemogenomics Library 2 (Multiplex)” (2022)

System: HEK-293T
Test: Multiplex assay against HEK293T
Format: toxicity, cell-based
Details: human
How it was run: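 Live cells were stained at seeding with Hoechst33342, BioTracker Green Microtubule Cytoskeleton Dye, MitoTracker Red and Annexin V Alexa Fluor 680, then imaged on a CQ1 microscope at 37°C and 5% CO2 after compound addition. CellPathfinder machine-learning gating split cells into Hoechst high-intensity objects or normal cells. Normal cells were split into healthy, pyknosed or fragmented nuclei, and pyknosed cells into mitotic or apoptotic. Tubulin, mitochondrial-mass and membrane-permeability phenotypes are per cents of healthy-nucleus cells.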

[1] = 12 h, 1 µM, compound concentration 1 uM, replicate 1
[2] = 12 h, 1 µM, compound concentration 1 uM, replicate 2
[3] = 12 h, 10 µM, compound concentration 10 uM, replicate 1
[4] = 12 h, 10 µM, compound concentration 10 uM, replicate 2
[5] = 24 h, 1 µM, compound concentration 1 uM, replicate 1
[6] = 24 h, 1 µM, compound concentration 1 uM, replicate 2
[7] = 24 h, 10 µM, compound concentration 10 uM, replicate 1
[8] = 24 h, 10 µM, compound concentration 10 uM, replicate 2
[9] = 48 h, 1 µM, compound concentration 1 uM, replicate 1
[10] = 48 h, 1 µM, compound concentration 1 uM, replicate 2
[11] = 48 h, 10 µM, compound concentration 10 uM, replicate 1
[12] = 48 h, 10 µM, compound concentration 10 uM, replicate 2

CN1CCN2c3ccccc3Cc3ccccc3C2C1.Cl (centres undefined) [MIANSERIN HYDROCHLORIDE]
Population Apoptotic (%) [1]: 23% | Population Fragmented Nuclei (%) [1]: 5% | Population Healthy Nuclei (%) [1]: 79% | Population Hoechst High Intensity Objects (%) [1]: 5% | Population Membrane Permeable-Phenotype (%) [1]: 0% | Population Mitochondria Different-Phenotype (%) [1]: 36% | Population Mitotic Cells (%) [1]: 76% | Population Normal (%) [1]: 94% | Population Pyknosed Nuclei (%) [1]: 14% | Population Tubulin-Different-Phenotype (%) [1]: 21% | Total Cell Count [1]: 338 | Population Apoptotic (%) [2]: 46% | Population Fragmented Nuclei (%) [2]: 7% | Population Healthy Nuclei (%) [2]: 77% | Population Hoechst High Intensity Objects (%) [2]: 10% | Population Mitochondria Different-Phenotype (%) [2]: 63% | Population Mitotic Cells (%) [2]: 53% | Population Normal (%) [2]: 89% | Population Tubulin-Different-Phenotype (%) [2]: 17% | Total Cell Count [2]: 376 | Population Apoptotic (%) [3]: 34% | Population Fragmented Nuclei (%) [3]: 5% | Population Healthy Nuclei (%) [3]: 81% | Population Hoechst High Intensity Objects (%) [3]: 9% | Population Membrane Permeable-Phenotype (%) [3]: 1% | Population Mitochondria Different-Phenotype (%) [3]: 45% | Population Mitotic Cells (%) [3]: 65% | Population Normal (%) [3]: 90% | Population Pyknosed Nuclei (%) [3]: 13% | Population Tubulin-Different-Phenotype (%) [3]: 40% | Total Cell Count [3]: 410 | Population Apoptotic (%) [4]: 42% | Population Healthy Nuclei (%) [4]: 85% | Population Hoechst High Intensity Objects (%) [4]: 4% | Population Membrane Permeable-Phenotype (%) [4]: 0% | Population Mitochondria Different-Phenotype (%) [4]: 53% | Population Mitotic Cells (%) [4]: 57% | Population Normal (%) [4]: 95% | Population Pyknosed Nuclei (%) [4]: 8% | Population Tubulin-Different-Phenotype (%) [4]: 28% | Total Cell Count [4]: 491 | Population Apoptotic (%) [5]: 22% | Population Fragmented Nuclei (%) [5]: 9% | Population Healthy Nuclei (%) [5]: 80% | Population Hoechst High Intensity Objects (%) [5]: 1% | Population Membrane Permeable-Phenotype (%) [5]: 0% | Population Mitochondria Different-Phenotype (%) [5]: 21% | Population Mitotic Cells (%) [5]: 77% | Population Normal (%) [5]: 98% | Population Pyknosed Nuclei (%) [5]: 10% | Population Tubulin-Different-Phenotype (%) [5]: 14% | Total Cell Count [5]: 479 | Population Apoptotic (%) [6]: 26% | Population Fragmented Nuclei (%) [6]: 10% | Population Hoechst High Intensity Objects (%) [6]: 8% | Population Mitochondria Different-Phenotype (%) [6]: 37% | Population Mitotic Cells (%) [6]: 73% | Population Normal (%) [6]: 91% | Population Pyknosed Nuclei (%) [6]: 9% | Population Tubulin-Different-Phenotype (%) [6]: 16% | Total Cell Count [6]: 486 | Population Apoptotic (%) [7]: 24% | Population Fragmented Nuclei (%) [7]: 8% | Population Healthy Nuclei (%) [7]: 77% | Population Hoechst High Intensity Objects (%) [7]: 5% | Population Membrane Permeable-Phenotype (%) [7]: 0% | Population Mitochondria Different-Phenotype (%) [7]: 31% | Population Mitotic Cells (%) [7]: 75% | Population Normal (%) [7]: 94% | Population Pyknosed Nuclei (%) [7]: 14% | Population Tubulin-Different-Phenotype (%) [7]: 34% | Total Cell Count [7]: 486 | Population Apoptotic (%) [8]: 32% | Population Fragmented Nuclei (%) [8]: 5% | Population Healthy Nuclei (%) [8]: 84% | Population Hoechst High Intensity Objects (%) [8]: 3% | Population Mitochondria Different-Phenotype (%) [8]: 36% | Population Mitotic Cells (%) [8]: 67% | Population Normal (%) [8]: 96% | Population Pyknosed Nuclei (%) [8]: 10% | Population Tubulin-Different-Phenotype (%) [8]: 21% | Total Cell Count [8]: 612 | Population Apoptotic (%) [9]: 13% | Population Fragmented Nuclei (%) [9]: 15% | Population Healthy Nuclei (%) [9]: 77% | Population Hoechst High Intensity Objects (%) [9]: 1% | Population Membrane Permeable-Phenotype (%) [9]: 1% | Population Mitochondria Different-Phenotype (%) [9]: 15% | Population Mitotic Cells (%) [9]: 86% | Population Normal (%) [9]: 98% | Population Pyknosed Nuclei (%) [9]: 6% | Population Tubulin-Different-Phenotype (%) [9]: 9% | Total Cell Count [9]: 812 | Population Apoptotic (%) [10]: 37% | Population Fragmented Nuclei (%) [10]: 16% | Population Healthy Nuclei (%) [10]: 78% | Population Hoechst High Intensity Objects (%) [10]: 3% | Population Membrane Permeable-Phenotype (%) [10]: 0% | Population Mitochondria Different-Phenotype (%) [10]: 18% | Population Mitotic Cells (%) [10]: 62% | Population Normal (%) [10]: 96% | Population Pyknosed Nuclei (%) [10]: 4% | Total Cell Count [10]: 761 | Population Apoptotic (%) [11]: 24% | Population Fragmented Nuclei (%) [11]: 14% | Population Healthy Nuclei (%) [11]: 76% | Population Hoechst High Intensity Objects (%) [11]: 2% | Population Membrane Permeable-Phenotype (%) [11]: 0% | Population Mitochondria Different-Phenotype (%) [11]: 18% | Population Mitotic Cells (%) [11]: 75% | Population Normal (%) [11]: 97% | Population Pyknosed Nuclei (%) [11]: 8% | Population Tubulin-Different-Phenotype (%) [11]: 17% | Total Cell Count [11]: 702 | Population Apoptotic (%) [12]: 35% | Population Healthy Nuclei (%) [12]: 79% | Population Hoechst High Intensity Objects (%) [12]: 1% | Population Membrane Permeable-Phenotype (%) [12]: 1% | Population Mitochondria Different-Phenotype (%) [12]: 14% | Population Mitotic Cells (%) [12]: 64% | Population Normal (%) [12]: 98% | Population Pyknosed Nuclei (%) [12]: 6% | Population Tubulin-Different-Phenotype (%) [12]: 11% | Total Cell Count [12]: 860
